One test deals with TUNEL‐positive cells. Description: TUNEL staining of tumor biopsies. The class given is in vivo, human. The conditions noted are these: HCC and salivary gland tumor samples after treatment. A digest of the protocol: (§1)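 Optional pretreatment and on-treatment (days 15–22) tumor biopsies from 2 patients in the 30-mg/d cohort (HCC and salivary gland tumor). Paraffin-embedded sections were immunostained per antibody (pS6RP, p4EBP1, pAKT, Ki-67) or TUNEL-labelled, then scored by quantitative image analysis.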

For the next test, the system named is pS6RP. Description: immuno‐histochemical staining of tumor biopsies. The class given is in vivo, human. Conditions: pre‐ vs on‐treatment (days 15‐22), HCC and salivary gland tumor, 30‐mg/d cohort. The gist of the method:
as §1

In test [1] the test system is U87 glioblastoma multiforme. The conditions noted are these: cited from earlier work.
Test [2] relates to patients with advanced solid tumors or multiple myeloma. As to the kind of experiment: phase 1 dose escalation: preliminary efficacy. The test is classed as in vivo, human. The gist of the method: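 Single dose on day −1, then oral daily dosing after a ≥6-h fast in 28-day cycles until progression. Tumors were imaged by CT or MRI. Response was scored by RECIST 1.1, international uniform criteria for myeloma, or revised high-grade glioma criteria. Evaluable patients were eligible, completed ≥1 cycle, and had baseline plus ≥1 postbaseline assessment. Disease control rate was given with a 90% confidence interval.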

Test [3] deals with solid tumor lines, including breast, glioma, hepatocellular carcinoma (HCC), and non–small cell lung cancer. Conditions: cited from earlier work.
Another test has as its system Ki67. As to the kind of experiment: immuno‐histochemical staining of tumor biopsies. The class given is in vivo, human. The conditions noted are these: pre‐ vs on‐treatment (days 15‐22), HCC and salivary gland tumor, 30‐mg/d cohort. The gist of the method: as §1

Several values for one entry are separate records, joined by “and”; a condition that tells them apart may be missing. Identical values can stand only once.

Regarding `CO[C@H]1CC[C@H](N2C(=O)CNc3ncc(-c4ccc(C(C)(C)O)nc4)nc32)CC1` [CC‐223], the “TUNEL‐positive cells in tumor biopsies” value in the test on TUNEL‐positive cells is given as “increase”. The “pS6RP staining in tumor biopsies” value with pS6RP is reported as “Significant inhibition”. For the same molecule, the “single‐agent activity in xenograft model” value in test [1] is listed as “single‐agent activity”. For the same molecule, the complete response result in test [2] (20 patients evaluable for efficacy) is reported as “No patient had a complete response”. Besides, the “patients with stable disease” value in test [2] (across ≥15 mg/d cohorts) is 8 patients. The “patients with progressive disease” value in test [2] (best response) is recorded as 12 patients. Besides, the “duration of partial response / disease control” value in test [2] (breast cancer patient with PR, 30‐mg/d cohort) is listed as 220 days. In addition, the disease control duration in test [2] (breast cancer patient with SD) amounted to 168 days. In test [2] (breast cancer patient, 30‐mg/d cohort), the partial response rate stood at 3.6%. For the same molecule, the “patients with reduction in target lesions” value in test [2] (in addition to the PR) worked out at 5 patients. Also, in test [2] (in vivo), the “patients with SD >100 days” value was 5 patients and the “patients with disease control durations of >100 days” value was “Six”. Further, in test [2] (safety population), the “best overall response rate per investigator” value stood at 3.6%; the disease control rate was 32% and 32.1%; the stable disease rate is listed as 29%. The “activity against solid tumor lines” value in test [3] is reported as “active”. Moreover, the “Ki67 staining in tumor biopsies” value in the test on Ki67 was “Significant inhibition”.

The record behind these values is paper PMC4832308 (Cancer, 2015).
